Measurements reported in PMC10762718 (RSC Advances, 2024).

Experiments:
Type in all cases: cell-based
[1] = system: MDA-MB-231 (human breast cancer) cells; test: MTT cell viability assay, MDA-MB-231; details: for inhibition at 25 µM: MDA-MB-231
Procedure, shortened: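 MDA-MB-231 cells were grown as a monolayer in DMEM with 10% heat-inactivated FBS and 1% penicillin-streptomycin at 37 °C in humidified CO2, subcultured every third day with trypsin-EDTA, and used before passage 8. Cells were exposed 72 h to 10, 25 and 50 μM. Medium was removed, MTT added for 3 h at 37 °C, formazan dissolved in DMSO and read at 595 nm. Viability is relative to untreated control, triplicates, ±SD. IC50 comes from the viability-versus-concentration plot.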

[2] = MTT cell viability assay, normal MCF-10A cells; details: human, MCF-10A normal mammary epithelial cells
Procedure, shortened: (§1)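 Normal mammary epithelial MCF-10A cells were exposed to test compound at 25, 50 and 100 μM for 72 h. Cells were then given MTT after medium removal, 3 h at 37 °C in CO2. Formazan was dissolved in DMSO and absorbance read at 595 nm. Viability is expressed as percent of untreated control cells.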

[3] = system: normal mammary epithelial MCF-10A cells; test: MTT cell viability assay, normal MCF-10A cells; details: tested at 25, 50 and 100 μM
Procedure, shortened: as §1

MDA-MB-453 cells = test: MTT cell viability assay, MDA-MB-453; details: for IC50 against MDA-MB-453 cells: tested at 1, 10 and 25 μM
Procedure, shortened: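 MDA-MB-453 (HER2-positive) cells were exposed to test compound at 1, 10 and 25 μM for 72 h. After medium removal, MTT was added for 3 h at 37 °C in CO2. Formazan was dissolved in DMSO and absorbance read at 595 nm. Percent viable cells are relative to untreated control cells.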

[4] = system: MCF-7 breast cancer cells; test: MTT cell viability assay, MCF-7; details: Homo sapiens; for inhibition at 25 µM: MCF7; for IC50: MCF7, 72 h, read-out: IC50 against MCF-7 breast cancer cells line
Procedure, shortened: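 After medium removal, MTT was added for 3 h at 37 °C in CO2, formazan dissolved in DMSO and absorbance read at 595 nm. Viability is relative to untreated cells, triplicates, n = 3, ±SD. IC50 comes from plotting percent viability against concentration.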

[5] = MDA-MB-231, 72 h, read-out: Cell viability (%) ±SD
[6] = Homo sapiens, MDA-MB-453, read-out: Cell viability (%) ±SD
[7] = MCF7, read-out: Cell viability (%) ±SD

Compound | inhibition at 25 µM [1] | viability at 10 µM [1, 5] | viability at 25 µM [1, 5] | viability at 50 µM [1, 5] | viability at 72 h, 25 µM [2] | viability at 72 h, 50 µM [2] | viability at 72 h, 100 µM [2] | growth inhibitory activity against normal breast epithelial cell (MCF-10A) [3] | viability at 1 µM (MDA-MB-453 cells; [6]) | viability at 10 µM (MDA-MB-453 cells; [6]) | viability at 25 µM (MDA-MB-453 cells; [6]) | IC50 against MDA-MB-453 cells (MDA-MB-453 cells) | inhibition at 25 µM [4] | IC50 [4] | viability at 1 µM [4, 7] | viability at 10 µM [4, 7] | viability at 25 µM [4, 7] | further results
CC(=O)OC[C@@H]1O[C@H](n2cc(Cn3ccc4nc(-c5ccc(F)cc5)cc(=O)n43)nn2)[C@@H](OC(C)=O)[C@H](OC(C)=O)[C@H]1OC(C)=O (stereo in doubt) [Compound 26, (2S,3S,4R,5S,6S)-2-(Acetoxymethyl)-6-(4-((5-(4-fluorophenyl)-7-oxopyrazolo[1,5-a]pyrimidin-1(7H)-yl)methyl)-1H-1,2,3-triazol-1-yl)tetrahydro-2H-pyran-3,4,5-triyl triacetate] | ~50% | 76.6 ± 9.76% | 60 ± 8.47% | 54.6 ± 5.61% | 87.8 ± 2.8% | 85.6 ± 0.7% | 82 ± 1.5% | none of these compounds did have any growth inhibitory activity | 87.8 ± 3.2% | 84.2 ± 11.5% | 66.3 ± 5.8% | did not reach up to IC50 value | ~50% | 26.6 µM | 80 ± 4.5% | 65.8 ± 1.8% | 52.8 ± 3% | 
CC(=O)OC[C@@H]1O[C@H](n2cc(Cn3ccc4nc(-c5ccc6c(c5)OCO6)cc(=O)n43)nn2)[C@@H](OC(C)=O)[C@H](OC(C)=O)[C@H]1OC(C)=O (stereo in doubt) [Compound 30, (2S,3S,4R,5S,6S)-2-(Acetoxymethyl)-6-(4-((5-(benzo[d][1,3]dioxol-5-yl)-7-oxopyrazolo[1,5-a]pyrimidin-1(7H)-yl)methyl)-1H-1,2,3-triazol-1-yl)tetrahydro-2H-pyran-3,4,5-triyl triacetate] | ~50% | 86.6 ± 3.36% | 55.2 ± 7.06% | 42.8 ± 5.04% | 86.8 ± 5.3% | 84.8 ± 3% | 78.5 ± 3.4% | none of these compounds did have any growth inhibitory activity | 99.2 ± 8.1% | 74.8 ± 1.5% | 61.4 ± 3.2% | did not reach up to IC50 value | ~50% | 18.5 µM | 78.2 ± 2.6% | 57.7 ± 2.4% | 42.3 ± 7.6% | 
COc1ccc(-c2cc(=O)n3c(ccn3Cc3cn([C@H]4O[C@H](COC(C)=O)[C@@H](OC(C)=O)[C@H](OC(C)=O)[C@@H]4OC(C)=O)nn3)n2)cc1 [Compound 41, (2R,3R,4S,5S,6S)-2-(Acetoxymethyl)-6-(4-((5-(4-methoxyphenyl)-7-oxopyrazolo[1,5-a]pyrimidin-1(7H)-yl)methyl)-1H-1,2,3-triazol-1-yl)tetrahydro-2H-pyran-3,4,5-triyl triacetate] | ~50% | 66.7 ± 8.21% | 54.3 ± 6.12% | 44.2 ± 4.11% | 89.8 ± 2.8% | 84.2 ± 5.8% | 83 ± 1.5% | none of these compounds did have any growth inhibitory activity | 96.4 ± 4.8% | 77.4 ± 5.4% | 95.1 ± 35.7% | did not reach up to IC50 value | ~50% | 21.8 µM | 72.8 ± 4.2% | 58.2 ± 3.8% | 48.1 ± 3.5% | 
COc1ccc(-c2cc(=O)n3c(ccn3Cc3cn([C@H]4O[C@@H](COC(C)=O)[C@H](OC(C)=O)[C@@H](OC(C)=O)[C@@H]4OC(C)=O)nn3)n2)cc1 (stereo in doubt) [Compound 23, (2S,3S,4R,5S,6S)-2-(Acetoxymethyl)-6-(4-((5-(4-methoxyphenyl)-7-oxopyrazolo[1,5-a]pyrimidin-1(7H)-yl)methyl)-1H-1,2,3-triazol-1-yl)tetrahydro-2H-pyran-3,4,5-triyl triacetate] | ~50% | 65.1 ± 8.53% | 49 ± 9.19% | 34.3 ± 5.29% | 88.6 ± 1.5% | 86.3 ± 2.9% | 84.2 ± 3% | none of these compounds did have any growth inhibitory activity | 80.6 ± 8% | 88.4 ± 5.4% | 77.1 ± 5.7% | did not reach up to IC50 value | ~50% | 9.24 µM | 66.7 ± 1.18% | 40.3 ± 3.6% | 31.7 ± 4% | 
CC(=O)OC[C@@H]1O[C@H](n2cc(Cn3ccc4nc(-c5ccc(C(F)(F)F)cc5)cc(=O)n43)nn2)[C@@H](OC(C)=O)[C@H](OC(C)=O)[C@@H]1OC(C)=O (stereo in doubt) [Compound 36, (2S,3R,4R,5S,6S)-2-(Acetoxymethyl)-6-(4-((7-oxo-5-(4-(trifluoromethyl)phenyl)pyrazolo[1,5-a]pyrimidin-1(7H)-yl)methyl)-1H-1,2,3-triazol-1-yl)tetrahydro-2H-pyran-3,4,5-triyl triacetate] | ~50% | 70.4 ± 5.36% | 46.1 ± 3.32% | 41.2 ± 1.26% | 88.6 ± 1.5% | 86.1 ± 2.8% | 84.2 ± 3% | none of these compounds did have any growth inhibitory activity | 91.5 ± 4.6% | 82.9 ± 1.2% | 63.8 ± 1.7% | did not reach up to IC50 value | ~50% | 4.93 µM | 52.3 ± 3.1% | 32.4 ± 0.9% | 28.1 ± 4.4% | 
CC(=O)OC[C@@H]1O[C@H](n2cc(Cn3ccc4nc(-c5ccc(Br)cc5)cc(=O)n43)nn2)[C@@H](OC(C)=O)[C@H](OC(C)=O)[C@H]1OC(C)=O (stereo in doubt) [Compound 24, (2S,3S,4R,5S,6S)-2-(Acetoxymethyl)-6-(4-((5-(4-bromophenyl)-7-oxopyrazolo[1,5-a]pyrimidin-1(7H)-yl)methyl)-1H-1,2,3-triazol-1-yl)tetrahydro-2H-pyran-3,4,5-triyl triacetate] |  | 100 ± 8.01% | 100 ± 8.93% | 98.5 ± 2.89% |  |  |  |  |  |  |  |  |  |  |  |  |  | 
COCCn1c2c([n+](Cc3cnccn3)c1C)C(=O)c1ccccc1C2=O [YM155, reference compound] |  |  |  |  |  |  |  |  |  |  |  |  |  |  |  |  |  | viability at 0.02 µM [1, 5]: 23.4 ± 3.13%; viability at 72 h, 0.02 µM [2]: 39.2 ± 1.6%; viability at 0.02 µM (MDA-MB-453 cells; [6]): 36.2 ± 1.5%; viability at 0.02 µM [4, 7]: 31.2 ± 1.7%
CC(=O)OC[C@H]1O[C@H](n2cc(Cn3ccc4nc(-c5ccc6ccccc6c5)cc(=O)n43)nn2)[C@@H](OC(C)=O)[C@@H](OC(C)=O)[C@@H]1OC(C)=O [Compound 47, (2R,3R,4S,5S,6S)-2-(Acetoxymethyl)-6-(4-((5-(naphthalen-2-yl)-7-oxopyrazolo[1,5-a]pyrimidin-1(7H)-yl)methyl)-1H-1,2,3-triazol-1-yl)tetrahydro-2H-pyran-3,4,5-triyl triacetate] |  | 102 ± 9.28% | 89.8 ± 2.22% | 81.5 ± 5.45% |  |  |  |  |  |  |  |  |  |  |  |  |  | 
CC(=O)OC[C@H]1O[C@H](n2cc(Cn3ccc4nc(-c5ccc(Br)cc5)cc(=O)n43)nn2)[C@@H](OC(C)=O)[C@@H](OC(C)=O)[C@@H]1OC(C)=O [Compound 42, (2R,3R,4S,5S,6S)-2-(Acetoxymethyl)-6-(4-((5-(4-bromophenyl)-7-oxopyrazolo[1,5-a]pyrimidin-1(7H)-yl)methyl)-1H-1,2,3-triazol-1-yl)tetrahydro-2H-pyran-3,4,5-triyl triacetate] |  | 81.3 ± 7.65% | 78.5 ± 6.58% | 75.5 ± 8.45% |  |  |  |  |  |  |  |  |  |  |  |  |  | 
CC(=O)OC[C@H]1O[C@H](n2cc(Cn3ccc4nc(-c5ccc(C)cc5)cc(=O)n43)nn2)[C@@H](OC(C)=O)[C@@H](OC(C)=O)[C@@H]1OC(C)=O [Compound 40, (2R,3R,4S,5S,6S)-2-(Acetoxymethyl)-6-(4-((7-oxo-5-(p-tolyl)pyrazolo[1,5-a]pyrimidin-1(7H)-yl)methyl)-1H-1,2,3-triazol-1-yl)tetrahydro-2H-pyran-3,4,5-triyl triacetate] |  | 99 ± 7.7% | 92.8 ± 7.09% | 91.7 ± 9.12% |  |  |  |  |  |  |  |  |  |  |  |  |  | 
